Consider 4 molecules from ChEMBL document CHEMBL1135644, “Effect of spermine conjugation on the cytotoxicity and cellular transport of acridine” (J Med Chem, 2002).

Experiment [1] has as its system CHO. The experiment in a line: Cellular uptake of conjugates in CHO cells at a concentration of 10 uM (+/-15% SEM). It is filed as functional, cell-based. The settings on record: Cricetulus griseus. In a few lines:
(§1)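 Conjugates added 24 h after seeding (1 × 10^5 cells/mL, RPMI 1640 with 10% FCS and 2 mM aminoguanidine; proline added for CHO-MG) and left for 24 h. Cells were washed in 0.14 M NaCl, sonicated in 0.2 N HClO4/2 M NaCl and held 16 h at 4 °C. Conjugate in the supernatant was measured by fluorimetry against standards and expressed per mg protein (Folin). Mean of three determinations (±15%).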

For experiment [2], the system named is CHO. The experiment in a line: Cellular uptake of conjugates in CHO cells at a concentration of 2 uM (+/-15% SEM). The following applies: Cricetulus griseus. It is filed as functional, cell-based. In a few lines: as §1
Experiment [3] deals with CHO-MG. Kind of experiment: In vitro 25% cell growth inhibition by the compound in CHO-MG cells. In kind it is functional, Cricetulus griseus. The method, boiled down:
(§2)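 CHO or CHO-MG cells were trypsinized and plated singly at 2 × 10^3 cells/mL in RPMI 1640/10% FCS with 2 mM aminoguanidine (proline for CHO-MG). Conjugates were added after overnight incubation, with 48 h exposure. Growth was read by MTT formazan absorbance at 540 nm relative to untreated controls. The value is the concentration giving 25% or 50% growth inhibition.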

The test system of experiment [4] is CHO-MG. Kind of experiment: In vitro 25% cell growth inhibition by the compound in CHO-MG cells with 5 mM DFMO addition. In kind it is functional. The following applies: Cricetulus griseus. In a few lines: (§3)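 CHO or CHO-MG cells were plated at 2 × 10^3 cells/mL and incubated overnight. Conjugates and 5 mM DFMO were then added together, with 2 mM aminoguanidine present, for 48 h. MTT absorbance at 540 nm was expressed relative to DFMO-treated controls. The value is the concentration inhibiting growth 25% or 50%.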

Experiment [5] concerns CHO-MG. The experiment in a line: In vitro 50% cell growth inhibition by the compound in CHO-MG cells. It is filed as functional, cell-based. The settings on record: Cricetulus griseus. The method, boiled down: as §2
For experiment [6], the system named is CHO-MG. Kind of experiment: In vitro 50% cell growth inhibition by the compound in CHO-MG cells with 5 mM DFMO addition. In kind it is functional, cell-based. The following applies: Cricetulus griseus. In a few lines:
as §3

Experiment [7] concerns CHO-MG. Kind of experiment: Cellular uptake of conjugates in CHO-MG cells at a concentration of 10 uM (+/-15% SEM). In kind it is functional, cell-based. The settings on record: Cricetulus griseus. In a few lines: as §1
For experiment [8], the system named is CHO-MG. The experiment in a line: Cellular uptake of conjugates in CHO-MG cells at a concentration of 2 uM (+/-15% SEM). In kind it is functional, cell-based. The settings on record: Cricetulus griseus. The method, boiled down: as §1
In experiment [9] the test system is CHO. The experiment in a line: In vitro 50% cell growth inhibition by the co mpound in CHO cells with 5 mM DFMO addition. It is filed as functional, cell-based. The settings on record: Cricetulus griseus. In a few lines: as §3
Experiment [10] concerns CHO. Kind of experiment: In vitro 25% cell growth inhibition by the compound in CHO cells. It is filed as functional. The following applies: Cricetulus griseus. In a few lines:
as §2

The test system of experiment [11] is CHO. Kind of experiment: In vitro 25% cell growth inhibition by the compound in CHO cells with 5 mM DFMO addition. In kind it is functional. The settings on record: Cricetulus griseus. In a few lines:
as §3

Experiment [12] relates to L1210. Kind of experiment: In vitro 50% cell growth inhibition by the compound in L1210 cells. In kind it is functional, cell-based. The settings on record: Mus musculus. In a few lines: (§4)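 L1210 cells were seeded at 5 × 10^4 cells/mL with conjugate added at seeding, in medium with 2 mM aminoguanidine, for 48 h exposure. Growth was measured by MTT absorbance at 540 nm relative to untreated controls.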

The subject of experiment [13] is L1210. The experiment in a line: In vitro 50% cell growth inhibition by the compound in L1210 cells with 5 mM DFMO addition. In kind it is functional, cell-based. The following applies: Mus musculus. In a few lines:
(§5)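 L1210 cells were seeded at 5 × 10^4 cells/mL, and conjugate plus 5 mM DFMO were added at seeding with 2 mM aminoguanidine present. After 48 h, growth was read by MTT at 540 nm relative to DFMO-only controls.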

Experiment [14] has as its system L1210. Kind of experiment: In vitro 25% cell growth inhibition by the compound in L1210 cells. It is filed as functional. The following applies: Mus musculus. The method, boiled down:
as §4

Experiment [15] has as its system L1210. Kind of experiment: In vitro 25% cell growth inhibition by the compound in L1210 cells with 5 mM DFMO addition. It is filed as functional. The following applies: Mus musculus. In a few lines: as §5
The subject of experiment [16] is L1210. The experiment in a line: Inhibition of [14C]SPD uptake by the compound in 5 min initial rate transport assay in L1210 cells. It is filed as functional, cell-based, Mus musculus.
The test system of experiment [17] is L1210. Kind of experiment: Cellular uptake of conjugates in L1210 cells (control) at a concentration of 0.5 uM (+/-15% SEM). It is filed as functional, cell-based. The settings on record: Mus musculus. The method, boiled down: (§6)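 L1210 cells were seeded at 2 × 10^5 cells/mL with conjugate added at seeding, in medium containing 2 mM aminoguanidine, and cultured 24 h. Washed cells were extracted in 0.2 N HClO4/2 M NaCl for 16 h at 4 °C. Intracellular conjugate was quantified by fluorimetry and expressed as nmol/mg protein. Mean of three determinations (±15%).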

For experiment [18], the system named is L1210. Kind of experiment: Cellular uptake of conjugates in L1210 cells (control) at a concentration of 10 uM (+/-15% SEM). The following applies: Mus musculus. In kind it is functional, cell-based. The method, boiled down:
as §6

Experiment [19] deals with L1210. The experiment in a line: Cellular uptake of conjugates in L1210 cells (control) at a concentration of 2 uM (+/-15% SEM). In kind it is functional, cell-based. The following applies: Mus musculus. In a few lines: as §6
Experiment [20] concerns L1210. Kind of experiment: Cellular uptake of conjugates in L1210 cells in presence of 500 uM SPD at a concentration of 0.5 uM (+/-15% SEM). It is filed as functional, cell-based. The following applies: Mus musculus. The method, boiled down: (§7)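 Same as the L1210 uptake assay: seeded at 2 × 10^5 cells/mL, conjugate plus 500 μM spermidine added together at seeding, 24 h exposure. Extraction in HClO4/NaCl, fluorimetric quantitation, normalized to protein. Mean of three determinations (±15%).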

Experiment [21] deals with L1210. The experiment in a line: Cellular uptake of conjugates in L1210 cells in presence of 500 uM SPD at a concentration of 10 uM (+/-15% SEM). It is filed as functional, cell-based. The following applies: Mus musculus. In a few lines: as §7
For experiment [22], the system named is L1210. Kind of experiment: Cellular uptake of conjugates in L1210 cells in presence of 500 uM SPD at a concentration of 2 uM (+/-15% SEM). In kind it is functional, cell-based. The settings on record: Mus musculus. In a few lines: as §7
Experiment [23] deals with L1210. Kind of experiment: Cellular uptake of conjugates in L1210 cells pretreated with 5 mM DFMO at a concentration of 0.5 uM (+/-15% SEM). In kind it is functional, cell-based. The following applies: Mus musculus. In a few lines:
(§8)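 L1210 cells were seeded at 10^5 cells/mL in medium with 5 mM DFMO, and conjugates were added 24 h later. Cells were harvested after a further 24 h, extracted in 0.2 N HClO4/2 M NaCl and assayed by fluorimetry, expressed per mg protein. Mean of three determinations (±15%).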

Experiment [24] relates to L1210. Kind of experiment: Cellular uptake of conjugates in L1210 cells pretreated with 5 mM DFMO at a concentration of 10 uM (+/-15% SEM). In kind it is functional, cell-based. The following applies: Mus musculus. The method, boiled down: as §8
Experiment [25] deals with L1210. The experiment in a line: Cellular uptake of conjugates in L1210 cells pretreated with 5 mM DFMO at a concentration of 2 uM (+/-15% SEM). In kind it is functional, cell-based. The following applies: Mus musculus. The method, boiled down:
as §8

In a further experiment the test system is Nucleic Acid. The experiment in a line: Drug concentration required to produce 50% inhibition of fluorescence bound ethidium to CT-DNA (1.26:1) (+/-SEM 5%). The settings on record: Bos taurus. It is filed as functional. In a few lines: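 Ethidium displacement: 1 μM CT-DNA with 1.26 μM ethidium bromide; conjugate stock added serially. Fluorescence was read at excitation 546 nm and emission 595 nm. The value is the conjugate concentration cutting DNA-bound ethidium fluorescence by 50%. Mean of three determinations (±5%).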

The nature of experiment [26]: Ratio of cellular uptake in CHO cells to that of CHO-MG cells 2 uM. It is filed as functional.
Experiment [27] is described as follows: Ratio of cellular uptake in CHO cells to that of CHO-MG cells at 10 uM. It is filed as functional.
Experiment [28] relates to CHO. The experiment in a line: In vitro 50% cell growth inhibition by the compound in CHO cells. In kind it is functional, cell-based. The following applies: Cricetulus griseus. The method, boiled down:
as §2

Experiment [29] deals with CHO. Kind of experiment: Cellular uptake of conjugates in CHO cells at a concentration of 0.5 uM (+/-15% SEM). It is filed as functional, cell-based. The settings on record: Cricetulus griseus. In a few lines: as §1
Experiment [30] has as its system CHO-MG. Kind of experiment: Cellular uptake of conjugates in CHO-MG cells at a concentration of 0.5 uM (+/-15% SEM). It is filed as functional, cell-based. The following applies: Cricetulus griseus. In a few lines: as §1
The nature of experiment [31]: Ratio of cellular uptake in CHO cells to that of CHO-MG cells. In kind it is functional.

A word on the IC25: it is the concentration needed for an effect of 25%. The low end stands for greater potency, the high end for weaker potency. As usually defined, the IC50 is the concentration that inhibits the measured activity by half. As a reminder, the Ki is a measure of affinity in units of concentration, obtained from inhibition or displacement. A high value points to lower affinity. As to `Cl.NCCCNCCCCNCCCNCCCCCNC(=O)c1c2ccccc2nc2ccccc12`, the Uptake (nM (mg of protein)-1) in the experiment with CHO [1] is 0.125; in the experiment on CHO [2], 0.034; with CHO-MG [7], 0.112; in the experiment on CHO-MG [8], 0.032; with L1210 [17] it was 0.033; in the experiment on L1210 [18] it was 0.279. Besides, the Uptake (nM (mg of protein)-1) in the experiment with L1210 [19] came out at 0.064; in the experiment with L1210 [20], 0.016; with L1210 [21], 0.262; in the experiment with L1210 [22], 0.049; with L1210 [23] it was 0.113; with L1210 [24] it was 0.631. Further, in the experiment on L1210 [25], the Uptake (nM (mg of protein)-1) is 0.217. Further, the IC25 in the experiment with CHO-MG [3] is 10.5 µM; in the experiment with CHO-MG [4], 6 µM; with CHO [10], 10.8 µM; in the experiment with CHO [11], 0.025 µM; in the experiment on L1210 [14] it was 22 µM; with L1210 [15], 0.1 µM. The IC50 worked out at 31 µM in the experiment on CHO-MG [5]; 23 µM in the experiment with CHO-MG [6]; 2 µM in the experiment on CHO [9]; 41 µM with L1210 [12]; 6.6 µM in the experiment with L1210 [13]; 25 µM in the experiment with CHO [28]. The molecule also displayed a Ki with L1210 [16] of 0.097 µM. Moreover, the Concentration for 50% ethidium displacement from DNA (C50) in the experiment with Nucleic Acid stood at 120 nM. The Ratio in experiment [26] and in experiment [27] was 1.1 in each case.

For `c1ccc2nc3ccccc3cc2c1`, in the experiment on Nucleic Acid, the Concentration for 50% ethidium displacement from DNA (C50) was found to be 142000 nM.

As to `Cl.NCCCNCCCCNCCCNCCCCCNc1c2ccccc2nc2ccccc12`, the Uptake (nM (mg of protein)-1) was 0.21 in the experiment with CHO [29], 0.061 in the experiment with CHO-MG [30], 0.51 with L1210 [19] and 1.06 with L1210 [25]. The IC50 came out at 4 µM in the experiment with CHO-MG [5], 1.4 µM in the experiment on L1210 [12], 0.7 µM in the experiment on L1210 [13] and 1 µM in the experiment on CHO [28]. In addition, the IC25 in the experiment with L1210 [14] turned out to be 0.4 µM; with L1210 [15] it was 0.2 µM. The affinity in the experiment on L1210 [16] corresponds to a Ki of 0.135 µM. This molecule also displayed a Concentration for 50% ethidium displacement from DNA (C50) with Nucleic Acid of 110 nM. Also, in experiment [31], the Ratio turned out to be 3.4.

As to `NCCCNCCCCNCCCN`, the CC50 in the experiment with Nucleic Acid was 6.8 µM.
